Reference: BindingDB's records for doi:10.1021/jm950682e (Institute De Recherches Servier, 1996)
pKd: −log10 of the molar value. Numbered stars: 1 amine (or outer) side, 2 acyl side, 3 side chain; on linkers, the order of the positions; unused ones are H or OH. Square brackets hold non-standard residues; d marks the D form. Peptide text beside a SMILES is read from it. * marks the point of attachment. Pentanoyl(5-guanidino) = NC(N)=NCCCCC(=O)*; NH(CH2)9CO = O=C(CCCCCCCCCN[*:1])[*:2]; Oic = O=C(O)[CH]1C[CH]2CCCC[CH]2N1; Tic = O=C(O)[CH]1Cc2ccccc2CN1; 2Thi = N[CH](Cc1cccs1)C(=O)O; X2 = N=C(N)NCCCCCC(=O)*; GABA = NCCCC(=O)O

target: T1, B2 bradykinin receptor (Oryctolagus cuniculus, UniProt Q28642); experiment: In vitro antagonistic activity against kinin-induced rabbit jugular vein contraction.
T1 sequence (Q28642 whole entry): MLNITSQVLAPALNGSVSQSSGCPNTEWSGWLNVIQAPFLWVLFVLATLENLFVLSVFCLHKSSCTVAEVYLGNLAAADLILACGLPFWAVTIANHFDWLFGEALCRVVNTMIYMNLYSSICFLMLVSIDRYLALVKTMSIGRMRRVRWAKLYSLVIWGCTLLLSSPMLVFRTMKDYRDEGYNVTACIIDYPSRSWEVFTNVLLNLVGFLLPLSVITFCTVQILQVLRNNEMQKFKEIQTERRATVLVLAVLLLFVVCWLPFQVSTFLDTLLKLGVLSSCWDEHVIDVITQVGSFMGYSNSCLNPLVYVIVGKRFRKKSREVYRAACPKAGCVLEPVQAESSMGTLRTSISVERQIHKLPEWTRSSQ
Summary of the method: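 Rabbit jugular vein rings (B2 tissue), reference KCl 60 mM contraction then 45 min rest; antagonist, usually 10-7, 10^-6 and 10^-5 M, incubated 45 min before cumulative bradykinin; one curve per ring; pA2 by Tallarida's method with Schild slope constrained to unity, or pKB from EC50 ratio when activity appeared only at 10^-5 M.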

Row | pKd | Compound
1 | 6.44 | N=C(N)NCCCC(NC(=O)C1CC2CCCCC2N1C(=O)C1Cc2ccccc2CN1C(=O)C(Cc1ccccc1)NC(=O)CCCN)C(=O)O (stereo not given) (H-[GABA]F[Tic][Oic]R-OH; configuration not given here)
2 | 6.60 | N=C(N)NCCCC(NC(=O)C1CC2CCCCC2N1C(=O)C1Cc2ccccc2CN1C(=O)C(Cc1cccs1)NC(=O)CCCN)C(=O)O (stereo not given) (H-[GABA][2Thi][Tic][Oic]R-OH; configuration not given here)
3 | 5.47 | N=C(N)NCCCCCC(=O)NC(Cc1cccs1)C(=O)N1Cc2ccccc2CC1C(=O)N1C(C(=O)NC(CCCNC(=N)N)C(=O)O)CC2CCCCC21 (stereo not given) (X2-[2Thi][Tic][Oic]R-OH; configuration not given here)
4 | 6.33 | N=C(N)NCCCC(NC(=O)C1CC2CCCCC2N1C(=O)C1Cc2ccccc2CN1C(=O)C(Cc1cccs1)NC(=O)CCCCCCCCCN)C(=O)O (stereo not given) ({NH(CH2)9CO}-[2Thi][Tic][Oic]R-OH; configuration not given here)
5 | 5.52 | N=C(N)NCCCCC(=O)NC(Cc1cccs1)C(=O)N1Cc2ccccc2CC1C(=O)N1C(C(=O)NC(CCCNC(=N)N)C(=O)O)CC2CCCCC21 (stereo not given) ({Pentanoyl(5-guanidino)}-[2Thi][Tic][Oic]R-OH; configuration not given here)
